Results taken from ChEMBL document CHEMBL4130352, “Ciprofloxacin-nitroxide hybrids with potential for biofilm control” (Eur J Med Chem, 2017).
Values after ≈ are worked out from the molar mass of the structure shown. Active and inactive are the calls of the source. No cut-off for these calls is given here.

How the values were obtained:
Pseudomonas aeruginosa [1] = test: Inhibition of planktonic growth of Pseudomonas aeruginosa PA14 after 24 hrs by broth microdilution method; format: organism-based; settings: in vitro
In short: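 Broth microdilution in polypropylene microtiter plates. Compounds added as DMSO solutions, inoculum 5×10^5 CFU/mL final, incubated 37 °C for 24 h. MIC taken as the lowest concentration with no visible growth.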

Pseudomonas aeruginosa [2] = test: Antibiofilm activity against Pseudomonas aeruginosa PA14 assessed as total live biofilm biomass eradication at 20 uM preincubated for 24 hrs measured after 2 hrs by SYTO/propidium iodide double-staining-based confocal laser scanning microscopic analysis relative to control; format: functional
Pseudomonas aeruginosa [3] = test: Antibiofilm activity against Pseudomonas aeruginosa PA14 assessed as removal of biomass at 20 uM preincubated for 24 hrs measured after 2 hrs by SYTO/propidium iodide double-staining-based confocal laser scanning microscopic analysis relative to control; format: functional
Pseudomonas aeruginosa [4] = test: Effect on Pseudomonas aeruginosa PA14 assessed as dead cells at 20 uM preincubated for 24 hrs measured after 2 hrs (reference value: 4%); format: organism-based
Pseudomonas aeruginosa [5] = test: Antibiofilm activity against Pseudomonas aeruginosa PA14 assessed as removal of mature biofilm at 40 uM preincubated for 24 hrs measured after 2 hrs by SYTO/propidium iodide double-staining-based confocal laser scanning microscopic analysis relative to control; format: functional
Pseudomonas aeruginosa [6] = test: Antibiofilm activity against Pseudomonas aeruginosa PA14 assessed as dispersion of bacteria from biofilms at 20 uM after 18.5 hrs relative to control; format: functional
In short: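 PA14 biofilms pre-grown 2 days at 37°C in flow cells, then treated with 20 μM compound. Dispersed cells collected from chamber effluent at set times, plated on Pseudomonas Isolation Agar at 37°C, counted next day as CFU/mL. Fold change in viable dispersed cells calculated against untreated PA14 biofilms.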

HEK293 = test: Cytotoxicity against HEK293 cells assessed as reduction in cell viability at 5 to 40 uM after 24 hrs by LDH release assay; format: cell-based; settings: human, hek293, 24 h
In short: (§1)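 HEK 293 and RD cells were grown in DMEM with 10% FBS at 37°C, 5% CO2, and seeded the day before at 50,000 (HEK 293) or 20,000 (RD) cells per well. Compounds (5 mM DMSO stock) were added at 5–40 μM for 24 h, with 0.8% DMSO in all wells. LDH release was normalised to untreated cells and 3 h lysis-buffer controls. Run in triplicate.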

RD = test: Cytotoxicity against human RD cells assessed as reduction in cell viability at 5 to 40 uM after 24 hrs by LDH release assay; format: cell-based; in short: as §1
Pseudomonas aeruginosa [7] = test: Inhibition of planktonic growth of Pseudomonas aeruginosa PA14 assessed as reduction of colony forming units after 24 hrs; format: organism-based
In short: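 Overnight PA14 cultures were diluted 1:100 with or without compound (0–160 μM) and incubated 24 h. Samples were then 10-fold serially diluted and plated on LB agar, grown overnight at 37°C, and CFU were counted.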

Pseudomonas aeruginosa [8] = test: Antibiofilm activity against Pseudomonas aeruginosa PA14 assessed as dispersion of bacteria from biofilms at 20 uM after 2 to 3 hrs; format: functional, organism-based
In short: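 PA14 biofilms grown 2 days in flow cells at 37°C, then exposed to 20 μM compound. Dispersed cells were collected from chamber effluent at set times, plated on Pseudomonas Isolation Agar and incubated at 37°C. CFU/mL was counted the next day, and fold-change in dispersed viable cells was calculated against untreated PA14 effluent.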

MIC (Pseudomonas aeruginosa [1]) [µM] | MIC (Pseudomonas aeruginosa [7]) [µM] | Structure (SMILES) | Activity (Pseudomonas aeruginosa [2]) [%] | Activity (Pseudomonas aeruginosa [3]) [%] | Activity (Pseudomonas aeruginosa [4]) [%] | Activity (Pseudomonas aeruginosa [5]) | fold change (FC) (Pseudomonas aeruginosa [6]) | Activity (HEK293) | Activity (RD) | Activity (Pseudomonas aeruginosa [8])
0.5 (≈ 0.166 µg/mL) | – | O=C(O)c1cn(C2CC2)c2cc(N3CCNCC3)c(F)cc2c1=O [CIPROFLOXACIN] | – | – | – | – | – | – | – | –
– | – | CC1(C)CC(N2CCN(c3cc4c(cc3F)c(=O)c(C(=O)O)cn4C3CC3)CC2)CC(C)(C)N1[O] | 80 | – | 50 | <=95% | – | – | – | –
> 303 | – | CON1C(C)(C)CC(C(=O)N2CCN(c3cc4c(cc3F)c(=O)c(C(=O)O)cn4C3CC3)CC2)CC1(C)C | 30 | 17 | 16 | – | 0 | Non-Toxic | Non-Toxic | –
311 (≈ 160 µg/mL) | – | CON1C(C)(C)CC(C(=O)N2CCN(c3cc4c(cc3F)c(=O)c(C(=O)O)cn4C3CC3)CC2)C1(C)C (stereo not drawn) | 31 | 24 | 9 | – | – | – | – | –
> 284 | > 160 | CON1C(C)(C)c2ccc(C(=O)N3CCN(c4cc5c(cc4F)c(=O)c(C(=O)O)cn5C4CC4)CC3)cc2C1(C)C | 54 | 53 | 2 | – | – | Non-Toxic | Non-Toxic | –

Structure (SMILES) | MIC (Pseudomonas aeruginosa [1]) [µM] | MIC (Pseudomonas aeruginosa [7]) [µM] | Activity (Pseudomonas aeruginosa [2]) [%] | Activity (Pseudomonas aeruginosa [3]) [%] | Activity (Pseudomonas aeruginosa [4]) [%] | Activity (Pseudomonas aeruginosa [5]) | fold change (FC) (Pseudomonas aeruginosa [6]) | Activity (HEK293) | Activity (RD) | Activity (Pseudomonas aeruginosa [8])
CC1(C)CC(C(=O)N2CCN(c3cc4c(cc3F)c(=O)c(C(=O)O)cn4C3CC3)CC2)C(C)(C)N1[O] (stereo not drawn) | 160 (≈ 79.9 µg/mL) | – | 67 | 67 | 0 | – | – | – | – | –
CC1(C)CC(C(=O)N2CCN(c3cc4c(cc3F)c(=O)c(C(=O)O)cn4C3CC3)CC2)CC(C)(C)N1[O] | 312 (≈ 160 µg/mL) | – | 41 | 37 | 6 | – | – | Non-Toxic | Non-Toxic | Active
